Measured values taken from ChEMBL document CHEMBL1156597, “Structure-activity relationship of kahalalide F synthetic analogues” (J Med Chem, 2008).

Tests used:
[1] = tested on: DU-145; test: Cytotoxicity against human DU145 cells after 48 hrs by SRB assay; format: functional, cell-based; conditions: Homo sapiens, DU-145, 48 h; for CC50: read-out: LC50 (the source's name)
Procedure, shortened: (§1)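 Cells grown in RPMI 1640 with 10% FBS and penicillin/streptomycin at 37 °C and 5% CO₂, trypsinized, then seeded at 5 × 10³/well. After 18 h drug-free attachment, samples in DMSO/EtOH/PBS (0.5:0.5:99) were added for 48 h continuous exposure. Cells were fixed with cold TCA (1 h, 4 °C) and stained with SRB (10 min). Tris-solubilized stain read at 490 nm. Triplicate wells, mean ± SD; GI₅₀ derived.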

[2] = tested on: LNCaP; test: Cytotoxicity against human LNcaP cells after 48 hrs by SRB assay; format: functional; conditions: for CC50: read-out: LC50 (the source's name); procedure, shortened: as §1
[3] = Cytotoxicity against human IGROV cells after 48 hrs by SRB assay; format: functional; conditions: for CC50: read-out: LC50 (the source's name); procedure, shortened: as §1
[4] = Cytotoxicity against human IGROV-ET cells after 48 hrs by SRB assay; format: functional; conditions: for CC50: read-out: LC50 (the source's name); procedure, shortened: as §1
[5] = tested on: SK-BR-3; test: Cytotoxicity against human SKBR3 cells after 48 hrs by SRB assay; format: functional; conditions: SK-BR-3, 48 h; for CC50: read-out: LC50 (the source's name); for GI50: read-out: GI50; procedure, shortened: as §1
[6] = tested on: SK-MEL-28; test: Cytotoxicity against human SK-MEL-28 cells after 48 hrs by SRB assay; format: functional, cell-based; conditions: Homo sapiens, SK-MEL-28, 48 h; for CC50: read-out: LC50 (the source's name); procedure, shortened: as §1
[7] = tested on: A549; test: Cytotoxicity against human A549 cells after 48 hrs by SRB assay; format: functional, cell-based; conditions: Homo sapiens, A549, 48 h; for GI50: read-out: GI50; procedure, shortened: as §1
[8] = tested on: K562; test: Cytotoxicity against human K562 cells after 48 hrs by SRB assay; format: functional; conditions: K562, 48 h; for CC50: read-out: LC50 (the source's name); procedure, shortened: as §1
[9] = tested on: PANC-1; test: Cytotoxicity against human PANC1 cells after 48 hrs by SRB assay; format: functional; conditions: PANC-1, 48 h; for CC50: read-out: LC50 (the source's name); procedure, shortened: as §1
[10] = tested on: HT-29; test: Cytotoxicity against human HT29 cells after 48 hrs by SRB assay; format: functional, cell-based; conditions: Homo sapiens, HT-29, 48 h; for CC50: read-out: LC50 (the source's name); procedure, shortened: as §1
[11] = tested on: LoVo; test: Cytotoxicity against human LoVo cells after 48 hrs by SRB assay; format: functional; conditions: for CC50: read-out: LC50 (the source's name)
[12] = tested on: LoVo; test: Cytotoxicity against human doxorubicin resistant LoVo cells after 48 hrs by SRB assay; format: functional; conditions: for CC50: read-out: LC50 (the source's name); procedure, shortened: as §1
[13] = tested on: HeLa; test: Cytotoxicity against human HeLa cells after 48 hrs by SRB assay; format: functional; conditions: for CC50: read-out: LC50 (the source's name); procedure, shortened: as §1
[14] = Cytotoxicity against human HeLa-APL cells after 48 hrs by SRB assay; format: functional; procedure, shortened: as §1

C/C=C1\NC(=O)[C@H](Cc2ccccc2)NC(=O)[C@@H](C(C)C)NC(=O)[C@@H]([C@H](C)CC)NC(=O)[C@H](NC(=O)[C@H](NC(=O)[C@H](CCCN)NC(=O)[C@H]2CCCN2C(=O)[C@H](NC(=O)[C@@H](NC(=O)[C@H](CCCN)NC(=O)[C@H](NC(=O)CCCC(C)C)C(C)C)C(C)C)C(C)C)[C@H](C)CC)[C@H](C)OC(=O)[C@H](C(C)C)NC1=O
CC50 [1]: 1400 nM
GI50 [2]: 675 nM
TGI [2]: 2240 nM
CC50 [2]: 1120 nM
GI50 [3]: 292 nM
GI50 ([3]; read-out: GI50): 4700 nM
CC50 [3]: 576 nM
CC50 [4]: 957 nM
CC50 [5]: 296 nM
CC50 [6]: 1640 nM
LC50 [7]: 4620 nM
GI50 [8]: 1620 nM
TGI [8]: 1890 nM
CC50 [8]: 2180 nM
CC50 [9]: 2240 nM
GI50 [10]: 5900 nM
TGI [10]: 5140 nM
CC50 [10]: 446 nM
GI50 [11]: 4940 nM
TGI [11]: 4180 nM
CC50 [11]: 3330 nM
GI50 [12]: 2880 nM
TGI [12]: 2700 nM
CC50 [12]: 484 nM
CC50 [13]: 951 nM
LC50 (concentration giving 50% net cell kill) [14]: 9600 nM

C/C=C1\NC(=O)[C@H](Cc2ccccc2)NC(=O)[C@@H](C(C)C)NC(=O)[C@@H]([C@H](C)CC)NC(=O)[C@H](NC(=O)[C@H](NC(=O)[C@H](CCCN)NC(=O)[C@H]2CCCN2C(=O)[C@H](NC(=O)[C@H](CCC2CCCCC2)NC(=O)[C@@H](NC(=O)[C@@H](CC2CCCCC2)NC(=O)CCCC(C)C)[C@@H](C)O)C(C)C)[C@H](C)CC)[C@H](C)OC(=O)[C@H](C(C)C)NC1=O
TGI [1]: 2550 nM
GI50 ([1]; read-out: GI50): 3300 nM
CC50 [1]: 1350 nM
CC50 [2]: 1380 nM
CC50 [3]: 7300 nM
CC50 [4]: 968 nM
TGI [5]: 1690 nM
GI50 [5]: 2060 nM
CC50 [5]: 703 nM
TGI [6]: 3090 nM
GI50 ([6]; read-out: GI50): 3180 nM
CC50 [6]: 1490 nM
LC50 [7]: 1670 nM
TGI [7]: 3240 nM
GI50 [7]: 3600 nM
GI50 [8]: 1790 nM
TGI [8]: 1790 nM
CC50 [8]: 1790 nM
CC50 [9]: 1640 nM
GI50 [10]: 2900 nM
TGI [10]: 2700 nM
CC50 [10]: 2490 nM
GI50 [11]: 2810 nM
TGI [11]: 3010 nM
CC50 [11]: 3220 nM
GI50 [12]: 1210 nM
TGI [12]: 1530 nM
CC50 [12]: 9670 nM
GI50 [13]: 2950 nM
TGI [13]: 3510 nM
CC50 [13]: 1770 nM
GI50 [14]: 4340 nM
LC50 (concentration giving 50% net cell kill) [14]: 1660 nM
TGI [14]: 3500 nM

C/C=C1\NC(=O)[C@H](Cc2ccccc2)NC(=O)[C@@H](C(C)C)NC(=O)[C@@H]([C@H](C)CC)NC(=O)[C@H](NC(=O)[C@H](NC(=O)[C@H](CCCN)NC(=O)[C@H]2CCCN2C(=O)[C@H](NC(=O)[C@@H](NC(=O)[C@@H](NC(=O)[C@H](NC(=O)CCCCCCC)C(C)C)[C@@H](C)O)C(C)C)C(C)C)[C@H](C)CC)[C@H](C)OC(=O)[C@H](C(C)C)NC1=O
GI50 [1]: 666 nM
GI50 ([1]; read-out: GI50): 578 nM
CC50 [1]: 758 nM
GI50 [2]: 779 nM
TGI [2]: 837 nM
CC50 [2]: 889 nM
GI50 [3]: 580 nM
GI50 ([3]; read-out: GI50): 684 nM
CC50 [3]: 509 nM
GI50 [4]: 513 nM
GI50 ([4]; read-out: GI50): 529 nM
CC50 [4]: 393 nM
TGI [5]: 359 nM
GI50 [5]: 343 nM
CC50 [5]: 374 nM
GI50 [6]: 949 nM
GI50 ([6]; read-out: GI50): 933 nM
CC50 [6]: 966 nM
LC50 [7]: 1200 nM
TGI [7]: 1130 nM
GI50 [7]: 1050 nM
GI50 [8]: 1000 nM
TGI [8]: 1230 nM
CC50 [8]: 1500 nM
GI50 [9]: 2830 nM
TGI [9]: 4210 nM
CC50 [9]: 2290 nM
GI50 [10]: 578 nM
TGI [10]: 587 nM
CC50 [10]: 917 nM
GI50 [11]: 321 nM
TGI [11]: 396 nM
CC50 [11]: 443 nM
GI50 [12]: 299 nM
TGI [12]: 289 nM
CC50 [12]: 278 nM
GI50 [13]: 946 nM
TGI [13]: 1010 nM
CC50 [13]: 1080 nM
GI50 [14]: 527 nM
LC50 (concentration giving 50% net cell kill) [14]: 1220 nM
TGI [14]: 808 nM
